Source: PubChem BioAssay (several laboratories)
Most compounds without a hit are left out; they make up all but 1.6% or so of the library.
CFTR F508del cor: F508del CFTR correction, initial screen, CFBE line, single point; AID 720511, 2013; hit rate 0.36% among 350,000; activity (quench increase), % at 7.58 µM; CFBE cells, YFP halide quenching; stimulated with forskolin plus potentiator P3; % fluorescence drop versus neutral controls;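 active = mean added fluorescence quench of at least 8% versus neutral control, with both replicates also reaching 8%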;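 note: cells transiently co-express mutant CFTR-F508del with the halide-sensitive YFP; corrector assay measuring rescue of mutant channel to the surface after 24 h compound exposure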
SUMO1-SIM PPI: modulators of SUMO1 protein-protein interactions, primary screen, biochemical, uHTS; Small ubiquitin-related modifier 1 (Homo sapiens), P63165; SUMO1 binding to a labelled peptide, TR-FRET, 1 h; inhibition, % at 20 µM; hit rate 0.33% among 360,000; in the data active = inhibition above about 37%
Scp-1 inhibitor: Scp-1 phosphatase inhibitors, primary screen, biochemical, colorimetric, uHTS; Carboxy-terminal domain RNA polymerase II polypeptide A small phosphatase 1 (Homo …; Recombinant Scp1, phosphopeptide, malachite green phosphate absorbance; inhibition, % at 20 µM; hit rate 0.88% among 340,000; AID 493091, 2011;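 active = inhibition above about 50% at 20 µM, limit read from the data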;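 note: plate controls were DMSO wells with enzyme for no effect and wells lacking enzyme for full effect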
Target sequence (Q9GZU7 76-261 limits assumed): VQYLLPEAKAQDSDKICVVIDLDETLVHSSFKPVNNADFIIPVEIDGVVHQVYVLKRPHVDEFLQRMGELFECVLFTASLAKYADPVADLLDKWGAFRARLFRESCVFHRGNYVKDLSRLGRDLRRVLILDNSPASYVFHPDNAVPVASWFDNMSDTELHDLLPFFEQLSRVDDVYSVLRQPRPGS
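assay system = SCP-1 phosphatase catalytic domain, residues 76-261 | buffer or medium = 50 mM Tris acetate pH 5.5, 0.005% Tween-20, 10 mM MgCl2 | incubation = enzyme reaction 45 min at room temperature, colour 5 min, stabilisation 30 min | signal = Phosphate-binding colour reagent, absorbance read at 630 nm | measure = % inhibition at 20 µM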
DNMT1 inh: human DNMT1 methyltransferase inhibitors, primary screen, biochemical, molecular beacon, fluorescence, HinP1I cleavage, uHTS; DNA (cytosine-5)-methyltransferase 1 (Homo sapiens), P26358; inhibition (reported as % activation of signal), % at 10 µM; hit rate 0.83% among 360,000; in the data active = inhibition above about 50%
LMPTP inh: LMPTP phosphatase inhibitors, primary screen, biochemical, fluorescence intensity, uHTS; Low molecular weight phosphotyrosine protein phosphatase (Homo sapiens), P24666; recombinant LMPTP-A, OMFP fluorogenic substrate; inhibition, % at 20 µM; hit rate 0.22% among 360,000; AID 651560, 2012;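 active = compounds that cut the enzyme signal by at least half of the control window in the single-dose screen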;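 note: plate controls were DMSO wells with enzyme plus substrate for no effect and substrate without enzyme for full effect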
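Test system: LMPTP-A phosphatase enzyme. Amount: LMPTP-A at 0.625 nM final in the reaction. Reagent: OMFP substrate, 400 µM final. Times: 50 min at room temperature. Signal: endpoint fluorescence intensity from OMFP dephosphorylation. Read-out basis: % inhibition. Benchmarks: no-enzyme and uninhibited controls.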
STEP block: STEP phosphatase inhibitors, primary screen, biochemical, fluorescence intensity, uHTS. inhibition, % at 20 µM. AID 588621, 2011. recombinant STEP, OMFP fluorogenic substrate. hit rate 0.25% among 360,000;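 active = inhibition at 20 µM, scaled per plate between control wells, above about 37%, limit read from the data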;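 note: 0% = DMSO with enzyme and substrate and 100% = substrate only without enzyme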
Target sequence (P54829 whole entry, looked up): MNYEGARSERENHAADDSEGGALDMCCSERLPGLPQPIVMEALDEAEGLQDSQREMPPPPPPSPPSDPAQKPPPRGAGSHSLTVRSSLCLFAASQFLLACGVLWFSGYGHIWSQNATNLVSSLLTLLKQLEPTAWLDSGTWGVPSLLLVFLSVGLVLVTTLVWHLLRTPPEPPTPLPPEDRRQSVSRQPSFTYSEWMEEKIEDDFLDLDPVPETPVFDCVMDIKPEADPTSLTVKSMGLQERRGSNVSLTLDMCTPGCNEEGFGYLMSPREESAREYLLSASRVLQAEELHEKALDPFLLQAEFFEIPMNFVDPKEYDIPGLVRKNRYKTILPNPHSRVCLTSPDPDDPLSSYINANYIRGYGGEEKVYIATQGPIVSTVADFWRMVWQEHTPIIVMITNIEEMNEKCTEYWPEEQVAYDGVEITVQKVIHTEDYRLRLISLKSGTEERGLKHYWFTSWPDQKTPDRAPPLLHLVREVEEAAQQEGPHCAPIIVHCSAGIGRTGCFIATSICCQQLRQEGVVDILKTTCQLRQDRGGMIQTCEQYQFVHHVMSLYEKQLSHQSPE
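material = STEP tyrosine phosphatase | reagent = fluorogenic phosphatase substrate OMFP at 25 µM final | doses = single compound dose of 20 µM, 1% DMSO final | schedule = 20 min reaction, room temperature, in the dark | measured by = fluorescence, 480/540 nm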
Scp1 confirm: Scp-1 phosphatase inhibitors, retest, confirmation, biochemical, colorimetric, single concentration | shares compounds with Scp-1 inhibitor | recombinant SCP-1 catalytic domain, phosphate release, malachite green absorbance | inhibition, % at 20 µM | hit rate 61% among 2,500;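 note: plate controls were DMSO with enzyme for no effect and buffer wells lacking enzyme for full effect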
MG interference: colorimetric readout interference by compounds, confirmation, artefact control for Scp-1 inhibitor project, biochemical, single concentration; shares compounds with Scp-1 inhibitor; Colorimetric interference counterscreen, malachite green absorbance 630 nm; apparent inhibition (interference), % at 20 µM; 2,500 tested, under 10 active;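 note: compounds added after enzyme reaction finished so only phosphate colour detection is probed; plate controls were DMSO wells with completed Scp-1 reaction for no effect and substrate wells lacking enzyme for full effect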
Scp1 DSF: Scp-1 binding by thermal shift, confirmation, orthogonal assay for Scp-1 inhibitor project, biophysical, differential scanning fluorimetry; shares compounds with Scp-1 inhibitor; Recombinant SCP1, Sypro Orange thermal shift Tm; thermal shift relative to vanadate control, % at 40 µM; hit rate 25% among 1,500; AID 540329, 2011;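 active = substances whose mean melting-temperature shift, as a percentage of the reference inhibitor's shift, reaches about 5.3%, limit read from the data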;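 note: 0% = Tm of DMSO wells and 100% = Tm with sodium orthovanadate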
Active calls of the source: *; x = no result shown.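 Rule for the calls, unless noted: active = inhibition of at least 30% at 20 µM; inactive = the rest.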

SMILES	CFTR F508del cor	SUMO1-SIM PPI	Scp-1 inhibitor	DNMT1 inh	LMPTP inh	STEP block	Scp1 confirm	MG interference	Scp1 DSF
CNC(=O)C[C@@H]1CC[C@H]2[C@H](COc3ccc(NC(=O)c4cc(F)cc(F)c4)cc3C(=O)N2C)O1	0.8	x	x	x	x	x	x	x	x
CNC[C@@H]1Oc2ccc(NS(=O)(=O)c3cn(C)cn3)cc2CC(=O)N([C@@H](C)CO)C[C@@H]1C	-1.4	x	x	x	x	x	x	x	x
C[C@@H]1CN([C@H](C)CO)C(=O)c2cccc(N(C)C)c2O[C@H]1CN(C)Cc1ccc(C(=O)O)cc1	-1.3	x	x	x	x	x	x	x	x
Nc1cnn(Cc2ccc(F)cc2)c1	-2.0	0.9	-3.4	-5.6	-1.2	-0.7	x	x	x
O=C(N[C@H]1CC[C@H](CC(=O)N2CCc3ccccc3C2)O[C@H]1CO)C1CC1	-3.0	x	x	x	x	x	x	x	x
CC[C@]1(C(=O)OC)[C@H]2C(=O)N(Cc3ccccc3)C(=O)[C@H]2[C@H]2CN=C(SCC3CC3)N21	-1.8	1.7	53.7*	3.2	-2.0	0.7	-2.2	-18.9	x
COc1ccccc1C#Cc1ccc([C@@H]2[C@@H](CO)N3CCCCN(C(=O)C4CC4)C[C@@H]23)cc1	0.2	x	x	x	x	x	x	x	x
CC=Cc1ccc2n(c1=O)C[C@@H]1[C@@H](CO)[C@H](C(=O)NCC)[C@H]2N1CC1CCOCC1 (mixture of isomers)	1.0	x	x	x	x	x	x	x	x
Cc1nn(CCc2nn[nH]n2)c2nc(-c3ccccc3)cc(C(F)(F)F)c12	-1.5	3.8	63.6*	1.7	-0.2	-3.2	70.6*	-3.8	-11.2
O=C(C[C@@H]1CC[C@H]2[C@@H](COC[C@H](O)CN2Cc2cccc(C(F)(F)F)c2)O1)NCCc1ccncc1	1.2	x	x	x	x	x	x	x	x
C[N+]1(CCOc2ccc([N+](=O)[O-])cc2)CCOCC1	x	-12.6	105.5*	2.8	-3.0	-1.3	84.6*	-10.9	-11.5
O=C(CCC(=O)Nc1ccc(Br)cc1)N/N=C/c1cc([N+](=O)[O-])ccc1O	4.1	-8.1	73.9*	-0.8	14.3	0.2	22.9	-9.3	x
O=C(CCCCn1c(=S)[nH]c2ccsc2c1=O)NCc1ccc2c(c1)OCO2	2.9	14.8	58.7*	-2.3	17.5	11.9	-17.5	-25.2	x
CCCCNC(=O)COC(=O)c1c2c(nc3ccccc13)CCC2	-4.6	2.0	61.8*	43.9	4.4	7.7	46.1*	-6.5	8.4*
C[C@@H]1CN([C@@H](C)CO)C(=O)c2cc(-c3cccc(C#N)c3)cnc2O[C@@H]1CN(C)C(=O)C1CC1	0.0	x	x	x	x	x	x	x	x
CC1=NN(c2ccccc2)C(=O)C1(C)C	x	0.2	-3.4	0.7	-0.7	5.1	x	x	x
CCOc1ccccc1NC(=O)C(NCC1(N2CCCCC2)CCCCC1)c1ccccc1 (stereo not drawn)	0.8	7.6	65.2*	1.7	-0.6	2.3	-12.9	-10.9	x
COc1ccc(N2CC(C(=O)Nc3nc4ccccc4s3)CC2=O)cc1 (stereo not drawn)	1.6	2.6	-4.3	0.2	-0.9	0.9	-3.0	-4.3	x
COc1ccc(NC(=O)Nc2ccc3c(c2)CC(=O)N([C@@H](C)CO)C[C@H](C)[C@@H](CN(C)C(=O)Nc2ccc(OC)cc2)O3)cc1	-4.5	x	x	x	x	x	x	x	x
CCCNC(=O)N1[C@H](C#N)[C@H](c2ccc(-c3cccc(OC)c3)cc2)[C@H]1CO	0.4	x	x	x	x	x	x	x	x
COc1ccc(NS(=O)(=O)c2cccc(C(=O)NNC(=O)c3cccn3C)c2)cc1	1.2	1.9	62.6*	28.9	2.5	-1.7	64.8*	-9.5	6.8*
Cc1ccc2cc(C)c3nnc(SCC(=O)NCc4ccco4)n3c2c1	-2.1	11.5	78.1*	20.0	0.5	2.1	56.6*	-14.2	-16.0
CC/C(=N\NC(=O)CNC(=O)/C=C/c1ccco1)c1ccccc1	x	1.5	94.4*	9.9	0.0	-0.1	14.5	-6.0	x
Cn1cnc(S(=O)(=O)N[C@@H]2CC[C@@H](CC(=O)Nc3ccccc3)O[C@H]2CO)c1	2.0	x	x	x	x	x	x	x	x
COc1ccc(S(=O)(=O)N[C@H]2C=C[C@@H](CC(=O)O)O[C@H]2CO)cc1	-3.2	x	x	x	x	x	x	x	x
SMILES	CFTR F508del cor	SUMO1-SIM PPI	Scp-1 inhibitor	DNMT1 inh	LMPTP inh	STEP block	Scp1 confirm	MG interference	Scp1 DSF
CC(=O)N1CC2(C1)[C@H](c1ccccc1)[C@@H](CO)N2S(=O)(=O)c1ccccc1	-2.3	x	x	x	x	x	x	x	x
O=C(O)CCSc1nnc(SCC(=O)NC2CCS(=O)(=O)C2)s1 (stereo not drawn)	1.0	2.6	101.4*	4.2	-0.4	-2.7	-10.8	-18.6	x
Nc1ccc(-c2ccc(N)c(C(=O)O)c2)cc1C(=O)O	0.1	8.3	54.9*	18.9	0.6	1.2	-5.2	-15.6	x
O=C(CNC(=O)Cc1ccc(Cl)cc1)NCC(=O)N1CCCCC1	2.2	3.8	64.8*	0.5	0.8	-1.3	-10.5	-14.0	x
CC(=O)c1cccc(NC(=O)CCc2nnc3ccc(NCc4ccco4)nn23)c1	3.9	17.6	58.8*	8.4	7.0	5.0	43.0*	-14.8	2.0
COc1ccc(S(=O)(=O)Nc2ccc3c(c2)C(=O)N([C@@H](C)CO)C[C@H](C)[C@H](CN(C)C(=O)Cc2ccccc2)OCCCC[C@@H](C)O3)cc1	-0.6	x	x	x	x	x	x	x	x
CN1C(=O)c2cc(NC(=O)c3ccccc3)ccc2OC[C@@H]2O[C@H](CC(=O)NC3CCCC3)CC[C@@H]21	-0.2	x	x	x	x	x	x	x	x
O=C(C1CCOCC1)N1C[C@H]2[C@@H](c3ccccc31)[C@@H](CO)N2Cc1ccccc1Cl	-0.6	x	x	x	x	x	x	x	x
CCn1c(/C=C/c2cc[n+](C)cc2)nc2ccccc21	-1.8	-33.8	101.8*	-6.4	-0.5	-3.2	11.7	-7.6	x
C[C@@H]1CN([C@H](C)CO)C(=O)c2cc(-c3cccc(C#N)c3)cnc2O[C@@H]1CN(C)Cc1cccnc1	-0.2	x	x	x	x	x	x	x	x
COc1ccc2c(c1)c(=O)oc1cc(OCC(=O)N3CCCC(C)C3)ccc12 (stereo not drawn)	x	7.9	33.4	13.2	3.9	9.0	x	x	x
